Measured values as given in ChEMBL document CHEMBL3763084, “Design and synthesis of substituted pyrido[3,2-d]-1,2,3-triazines as potential Pim-1 inhibitors” (Bioorg Med Chem Lett, 2016).
Active and inactive are the calls of the source. The calls are words filed in the database; no cut-off is given here.

Experiments:
[1] = target: T1, Serine/threonine-protein kinase pim-1 (Homo sapiens, UniProt P11309); assay: Inhibition of Pim 1 (unknown origin) after 50 mins by HTRF method
[2] = Antiproliferative activity against human PC3 cells after 96 hrs by MTT assay; type: functional, cell-based; details: PC-3, 96 h
LNCaP = assay: Antiproliferative activity against human LNCAP cells after 96 hrs by MTT assay; type: functional, cell-based
PC-3 = assay: Effect on PIM1 expression in human PC3 cells at 5 to 20 uM after 24 hrs by western blot analysis; type: functional, cell-based
In short: (§1)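 PC-3 cells were exposed for 24 h to the test compound at 0, 5, 10 or 20 μM, with DMSO as the negative control and a reference Pim-1 inhibitor at 10 μM. Lysates were analysed by western blot for BAD phospho-Ser112, 4E-BP1 phospho-Thr37/46, c-Myc and total Pim-1.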

[3] = target: T1, Serine/threonine-protein kinase pim-1; assay: Inhibition of Pim1 in human PC3 cells assessed as decrease in c-Myc level at 5 to 20 uM after 24 hrs by western blot analysis; type: cell-based; details: PC-3; in short: as §1
[4] = target: T1, Serine/threonine-protein kinase pim-1; assay: Inhibition of Pim1 in human PC3 cells assessed as decrease in BAD phosphorylation at Ser112 residue after 24 hrs by western blot analysis; type: cell-based; details: PC-3; in short: as §1
[5] = target: T1, Serine/threonine-protein kinase pim-1; assay: Inhibition of Pim1 in human PC3 cells assessed as decrease in 4E-BP1 phosphorylation at Thr37/46 residue after 24 hrs by western blot analysis; type: cell-based; details: PC-3; in short: as §1
[6] = target: T1, Serine/threonine-protein kinase pim-1; details: PC-3, 10 uM
[7] = target: T1, Serine/threonine-protein kinase pim-1; details: PC-3, 10 uM; remark: listed apart in the source
[8] = target: T1, Serine/threonine-protein kinase pim-1; details: PC-3, 10 uM; remark: listed apart in the source

SMILES	IC50 [1]	IC50 [2]	IC50 (LNCaP)	also measured
COc1ccc2nnnc(Nc3cccc(OC(F)(F)F)c3)c2n1	2.02 µM			
OCCNc1ccc2nnnc(Nc3cccc(OC(F)(F)F)c3)c2n1	2.1 µM	> 100 µM	42.9 µM	
CC(C)(C)OC(=O)N1CCC(CNc2ccc3nnnc(Nc4cccc(OC(F)(F)F)c4)c3n2)CC1	> 10 µM	> 100 µM	> 100 µM	
CN1CCC(CNc2ccc3nnnc(Nc4cccc(OC(F)(F)F)c4)c3n2)CC1	1.87 µM	15.8 µM	17.3 µM	
FC(F)(F)Oc1cccc(Nc2nnnc3ccc(N4CCNCC4)nc23)c1	0.69 µM	11.5 µM	8.51 µM	
CCN1CCN(c2ccc3nnnc(Nc4cccc(OC(F)(F)F)c4)c3n2)CC1	2.04 µM	16.9 µM	14.3 µM	
FC(F)(F)Oc1cccc(Nc2nnnc3ccc(N4CCC(N5CCCC5)CC4)nc23)c1	1.05 µM	8.16 µM	10.7 µM	Activity (PC-3): inactive; inhibition [3]: Active; inhibition [4]: Dose-dependent effect; inhibition [5]: Dose-dependent effect
CCCCOc1ccc2nnnc(Nc3cccc(OC(F)(F)F)c3)c2n1	> 10 µM			
CC1CCCCN1c1ccc2nnnc(Nc3cccc(OC(F)(F)F)c3)c2n1 (stereo not given)	1.31 µM			
CC1CCN(c2ccc3nnnc(Nc4cccc(OC(F)(F)F)c4)c3n2)CC1	> 10 µM			
FC(F)(F)Oc1cccc(Nc2nnnc3ccc(Cl)nc23)c1	> 10 µM	5.99 µM	8.62 µM	
CC(C)N1CCN(c2ccc3nnnc(Nc4cccc(OC(F)(F)F)c4)c3n2)CC1	1.08 µM	13.8 µM	10.7 µM	
FC(F)(F)Oc1cccc(Nc2nnnc3ccc(N4CCCC4)nc23)c1	> 10 µM	> 100 µM	> 100 µM	
FC(F)(F)Oc1cccc(Nc2nnnc3ccc(N4CCC(N5CCCCC5)CC4)nc23)c1	2.47 µM	5.58 µM	4.9 µM	
CCOc1ccc2nnnc(Nc3cccc(OC(F)(F)F)c3)c2n1	> 10 µM	> 100 µM	> 100 µM	
CN1CCN(c2ccc3nnnc(Nc4cccc(OC(F)(F)F)c4)c3n2)CC1	0.6 µM	24 µM	20.3 µM	
FC(F)(F)Oc1cccc(Nc2nnnc3ccc(N4CCOCC4)nc23)c1	1.45 µM	41 µM	31 µM	
FC(F)(F)Oc1cccc(Nc2nnnc3ccc(NCC4CCNCC4)nc23)c1	0.8 µM	8.32 µM	11.5 µM	
CN1CCC(CNc2ccc3ncc(-c4cccc(OC(F)(F)F)c4)n3n2)CC1 [SGI-1776]		4.86 µM	6.85 µM	inhibition [6]: Active; inhibition [7]: Active; inhibition [8]: Active
